Experimental data: ChEMBL document CHEMBL1154590, “Synthesis and evaluation of dimeric 1,2,3,4-tetrahydro-naphthalenylamine and indan-1-ylamine derivatives with mast cell-stabilising and anti-allergic activity” (2010)
The source made the active and inactive calls. No cut-off for these calls is given here.

How the values were obtained:
Mast cell [1] = assay: Inhibition of 48/80-induced histamine release in Wistar rat peritoneal mast cells at 2 x 10^-5 M after 5 mins
Mast cell [2] = assay: Inhibition of 48/80-induced histamine release in Wistar rat peritoneal mast cells at 2 x 10^-5 M after 5 mins; format: functional
Rattus norvegicus = assay: Antiallergic activity in Wistar rat assessed as inhibition of ovalbumin-induced passive cutaneous anaphylaxis reaction at 3 mg/kg, iv treated after 48 hrs of ovalbumin challenge measured after 30 mins; format: functional
Method in brief: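 Female Wistar rats were sensitised by intradermal antiserum (0.1 mL per site) against ovalbumin, raised in rats given ovalbumin with heat-killed Bordetella pertussis. Sites were excised at 30 min, digested in KOH overnight at 37 °C and extracted with H3PO4/acetone. Absorbance read at 620 nm; % inhibition reported.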

Mast cell [3] = assay: Inhibition of anti-IgE-induced histamine release in Brown Norway rat peritoneal mast cells at 2 x 10^-5 M
Mast cell [4] = assay: Inhibition of A23187-induced histamine release in Wistar rat peritoneal mast cells; format: functional
Method in brief: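 Rat peritoneal mast cells from female Wistar rats, in mast cell medium (MCM) buffer. Histamine release was elicited with A23187 at 1 µg ml-1. IC50 determined.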

Mast cell [5] = assay: Inhibition of concanavalin A-induced histamine release in Wistar rat peritoneal mast cells; format: functional
Method in brief: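 Female Wistar rat peritoneal mast cells, in mast cell medium (MCM) buffer. Concanavalin A at 20 µg ml-1 served as the degranulating stimulus. IC50 determined.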

Mast cell [6] = assay: Inhibition of 48/80-induced histamine release in Wistar rat peritoneal mast cells after 5 mins; format: functional
Mast cell [7] = assay: Inhibition of vancomycin-induced histamine release in Wistar rat peritoneal mast cells; format: functional
Method in brief: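 Peritoneal mast cells from female Wistar rats, in Tyrodes buffer, challenged with vancomycin at 2.52 mg mL-1 to induce degranulation. IC50 determined.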

Mast cell [8] = assay: Inhibition of anti-IgE-induced histamine release in Brown Norway rat peritoneal mast cells at 10^-5 M

Structure (SMILES) | inhibition at 20 µM (Mast cell [1]) | inhibition in vivo at 3 mg/kg (Rattus norvegicus) | other results
CN(C1CCC(=O)c2ccccc21)C1CC(=O)c2ccccc21 (stereo unspecified) | 61% |  | 
CC(=O)N(C1CCCc2ccccc21)C1CC(=O)c2ccccc21 (stereo unspecified) |  |  | inhibition (Mast cell [2]): inactive
O=C1CC(N(Cc2ccccc2)C2CCc3ccccc3C2)c2ccccc21 (stereo unspecified) | 67% | 79% | 
Cc1ccc(CN(C2CCc3ccccc3C2)C2CC(=O)c3ccccc32)cc1 (stereo unspecified) | 68% | 73% | 
CN(C1CCc2ccccc21)C1CCC(=O)c2ccccc21 (stereo unspecified) | 14% |  | inhibition (Rattus norvegicus): inactive
CN(C1CCOc2ccccc21)C1CC(=O)c2ccccc21 (stereo unspecified) | 100% |  | 
CN(C1CCCc2ccccc21)C1CCCc2ccccc21 (stereo unspecified) |  |  | inhibition (Mast cell [2]): inactive
COc1ccc2c(c1)C(N(C)C1CCCc3ccccc31)CC2=O (stereo unspecified) |  | 62% | inhibition at 20 µM (Mast cell [2]): 55%
COc1cccc2c1C(=O)CC2N(C)C1CCCc2ccccc21 (stereo unspecified) |  |  | inhibition at 20 µM (Mast cell [2]): 48%
CN(C1CCc2ccccc2C1)C1CC(=O)c2ccccc21 (stereo unspecified) | 76% | 98% | inhibition at 20 µM (Mast cell [3]): 95%
COc1cc(CN(C2CCc3ccccc3C2)C2CC(=O)c3ccccc32)cc(OC)c1OC (stereo unspecified) |  | 70% | inhibition at 20 µM (Mast cell [2]): 40%
O=C(O)c1cc(=O)c2c(OCC(O)COc3cccc4oc(C(=O)O)cc(=O)c34)cccc2o1 [CROMOLYN SODIUM] | 10% | 99% | 
COc1ccc2c(c1)C(N(C)C1CC(=O)c3ccccc31)CCC2 (stereo unspecified) | 100% |  | 
C=CCN(C1CCc2ccccc2C1)C1CC(=O)c2ccccc21 (stereo unspecified) | 59% | 82% | 
C=CCN(C1CCCc2ccccc21)C1CC(=O)c2ccccc21 (stereo unspecified) | 92% | 72% | 
CN(C1CCCc2ccccc21)C1CCC(=O)c2ccccc21 (stereo unspecified) | 99% | 29% | IC50 (Mast cell [4]): 38000 nM; IC50 (Mast cell [5]): 2400 nM
CN(C1CCCc2ccccc21)C1CC(=O)c2ccccc21 (stereo unspecified) | 93% | 13% | IC50 (Mast cell [6]): 1500 nM; IC50 (Mast cell [4]): 2000 nM; IC50 (Mast cell [5]): 700 nM; IC50 (Mast cell [7]): 4700 nM; inhibition at 10 µM (Mast cell [8]): 68%
